Assay results as given in ChEMBL document CHEMBL1811876 (J Med Chem, 2011).
Active and inactive are the calls of the source. No cut-off for these calls is given here.

Legend:
[1] = test system: KB; assay: Anticancer activity against human KB cells after 72 hrs by sulforhodamine B assay; assay type: functional
[2] = Upregulation of Cdt1 expression in human CL1-5 cells at 0.01 ug/mL by RT-PCR analysis after 24 to 48 hrs; assay type: functional, cell-based
[3] = (§1) Upregulation of Cdt1 expression in human CL1-5 cells at 0.01 ug/mL by RT-PCR analysis after 24 to 48 hrs by Western blot; assay type: functional, cell-based
Outline: (§2)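 CL1-5 cells were exposed to the test agent for 24 and 48 h. Cdt1 and CDC6 protein levels were then assessed by Western blot.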

[4] = Upregulation of CDC6 expression in human CL1-5 cells at 0.01 ug/mL by RT-PCR analysis after 24 to 48 hrs; assay type: functional, cell-based
[5] = as §1; assay type: functional, cell-based; outline: as §2; remark: listed apart in the source
[6] = test system: A549; assay: Anticancer activity against human A549 cells after 72 hrs by sulforhodamine B assay; assay type: functional; settings: A549, 72 h
[7] = test system: HCT-8; assay: Anticancer activity against human HCT8 cells after 72 hrs by sulforhodamine B assay; assay type: functional; settings: HCT-8, 72 h
[8] = test system: DU-145; assay: Anticancer activity against human DU145 cells after 72 hrs by sulforhodamine B assay; assay type: functional; settings: DU-145, 72 h
[9] = Anticancer activity against human KBVIN cells after 72 hrs by sulforhodamine B assay; assay type: functional
[10] = Upregulation of CDT1 expression in human CL1-5 cells by cDNA microarray; assay type: functional, cell-based
[11] = Upregulation of CDC6 expression in human CL1-5 cells by cDNA microarray; assay type: functional, cell-based; settings: TDE = time-dependent effect

GI50 [1] | GI50 [6] | GI50 [7] | GI50 [8] | SMILES | Activity [2] | Activity [3] | Activity [4] | Activity [5] | GI50 [9] | Activity [10] | Activity [11]
0.102 µM | – | – | – | COc1ccc2c3c(c4cc(OC)c(OC)cc4c2c1)C[C@H]1CCCCCN1C3 | inactive | inactive | inactive | inactive | – | – | –
11.3 µM | 10.9 µM | 12.1 µM | 12.2 µM | COC(=O)N1CCN2Cc3c(c4cc(OC)c(OC)cc4c4cc(OC)ccc34)C[C@H]2C1 | – | – | – | – | – | – | –
1.72 µM | 0.66 µM | 1 µM | 2.03 µM | COc1ccc2c3c(c4cc(OC)c(OC)cc4c2c1)C[C@H]1CN(C)CN1C3 | – | – | – | – | – | – | –
11.5 µM | 4.3 µM | 5.73 µM | 14.3 µM | COc1ccc2c3c(c4cc(OC)c(OC)cc4c2c1)C[C@H]1CCN(C2CC2)CN1C3 | – | – | – | – | – | – | –
> 20 µM | 15 µM | 18.1 µM | 15.7 µM | COc1ccc2c3c(c4cc(OC)c(OC)cc4c2c1)C[C@H]1CN(C(=O)c2ccccc2)CCN1C3 | – | – | – | – | – | – | –
2.1 µM | 1.12 µM | – | 1.2 µM | COc1ccc2c3c(c4cc(OC)c(OC)cc4c2c1)C[C@@H]1CCN(CC2CC2)CN1C3 | – | – | – | – | 5.68 µM | – | –
5.3 µM | 9.73 µM | 6.45 µM | 7.13 µM | COc1ccc2c3c(c4cc(OC)c(OC)cc4c2c1)C[C@H]1CN(C)CCN1C3 | – | – | – | – | – | – | –
12.3 µM | 14.1 µM | – | 13.1 µM | COc1ccc2c3c(c4cc(OC)c(OC)cc4c2c1)C[C@@H]1CN(C(=O)N(C)C)CCN1C3 | – | – | – | – | 11.4 µM | – | –
> 20 µM | > 20 µM | > 20 µM | > 20 µM | COc1ccc2c3c(c4cc(OC)c(OC)cc4c2c1)C[C@H]1CN(c2ccccc2)CN1C3 | – | – | – | – | – | – | –
5.7 µM | 5.3 µM | 3.63 µM | 4.95 µM | COc1ccc2c3c(c4cc(OC)c(OC)cc4c2c1)C[C@H]1CN(Cc2ccccc2)CN1C3 | – | – | – | – | – | – | –
> 20 µM | > 20 µM | – | > 20 µM | COc1ccc2c3c(c4cc(OC)c(OC)cc4c2c1)C[C@@H]1CN(CC2CC2)CCN1C3 | – | – | – | – | 13.4 µM | – | –
2.84 µM | 5.2 µM | – | 3 µM | COc1ccc2c3c(c4cc(OC)c(OC)cc4c2c1)C[C@@H]1CCN(N(C)C)CN1C3 | – | – | – | – | 5.3 µM | – | –
14.7 µM | 14.7 µM | 14 µM | > 20 µM | COC(=O)CN1CCN2Cc3c(c4cc(OC)c(OC)cc4c4cc(OC)ccc34)C[C@H]2C1 | – | – | – | – | – | – | –
1.45 µM | 5.11 µM | – | 1.66 µM | COc1ccc2c3c(c4cc(OC)c(OC)cc4c2c1)C[C@@H]1CCN(CC(C)C)CN1C3 | – | – | – | – | 7.32 µM | – | –
1.66 µM | 1.79 µM | 1.45 µM | 1.82 µM | COc1ccc2c3c(c4cc(OC)c(OC)cc4c2c1)C[C@H]1CCOCN1C3 | – | – | – | – | – | – | –
0.036 µM | 0.022 µM | – | 0.025 µM | COc1ccc2c3c(c4cc(OC)c(OC)cc4c2c1)C[C@H]1CCCN1C3 [(-)-ANTOFINE] | Active | Active | Active | Active | – | Dose-dependent effect | tde
5.06 µM | 1.52 µM | 1.36 µM | 2.3 µM | COc1ccc2c3c(c4cc(OC)c(OC)cc4c2c1)C[C@H]1CCN(CC(C)C)CN1C3 | – | – | – | – | – | – | –
11.2 µM | 12.9 µM | – | 12.2 µM | COc1ccc2c3c(c4cc(OC)c(OC)cc4c2c1)C[C@@H]1CN(CC(C)C)CCN1C3 | – | – | – | – | 9.96 µM | – | –
3.41 µM | 2.68 µM | – | 4.62 µM | COc1ccc2c3c(c4cc(OC)c(OC)cc4c2c1)C[C@@H]1CN(Cc2ccccc2)CN1C3 | – | – | – | – | 1.87 µM | – | –
2.31 µM | 1.67 µM | 2.01 µM | 2.26 µM | COc1ccc2c3c(c4cc(OC)c(OC)cc4c2c1)C[C@H]1CN(N(C)C)CN1C3 | – | – | – | – | – | – | –
> 20 µM | > 20 µM | 13 µM | 17.9 µM | COc1ccc2c3c(c4cc(OC)c(OC)cc4c2c1)C[C@H]1CN(C2CC2)CCN1C3 | – | – | – | – | – | – | –

GI50 [1] | GI50 [6] | GI50 [7] | GI50 [8] | SMILES | Activity [2] | Activity [3] | Activity [4] | Activity [5] | GI50 [9] | Activity [10] | Activity [11]
4.4 µM | 2 µM | 1.82 µM | 6.6 µM | COc1ccc2c3c(c4cc(OC)c(OC)cc4c2c1)C[C@H]1CN(CC(C)C)CN1C3 | – | – | – | – | – | – | –
2.71 µM | 1.8 µM | 1.85 µM | 3.7 µM | COc1ccc2c3c(c4cc(OC)c(OC)cc4c2c1)C[C@H]1CN(C2CC2)CN1C3 | – | – | – | – | – | – | –
2.22 µM | 2.48 µM | – | 1.46 µM | COc1ccc2c3c(c4cc(OC)c(OC)cc4c2c1)C[C@@H]1CCN(CCO)CN1C3 | – | – | – | – | > 20 µM | – | –
0.068 µM | – | – | – | COc1ccc2c3c(c4cc(OC)c(OC)cc4c2c1)CC1CCOCCN1C3 (single isomer, unassigned) | – | – | – | – | – | – | –
8.24 µM | 7.13 µM | 9.45 µM | 10.5 µM | CCN1CCN2Cc3c(c4cc(OC)c(OC)cc4c4cc(OC)ccc34)C[C@H]2C1 | – | – | – | – | – | – | –
10 µM | 6.62 µM | 7.47 µM | 10.2 µM | COc1ccc2c3c(c4cc(OC)c(OC)cc4c2c1)C[C@H]1CN(CCc2ccccc2)CN1C3 | – | – | – | – | – | – | –
17.5 µM | 14.5 µM | 17.8 µM | 17 µM | COc1ccc2c3c(c4cc(OC)c(OC)cc4c2c1)C[C@H]1CN(S(C)(=O)=O)CCN1C3 | – | – | – | – | – | – | –
8.62 µM | 14.1 µM | 7.41 µM | 12.6 µM | COc1ccc2c3c(c4cc(OC)c(OC)cc4c2c1)C[C@H]1CN(CCO)CCN1C3 | – | – | – | – | – | – | –
3.08 µM | 1.78 µM | 2.37 µM | 2.97 µM | COc1ccc2c3c(c4cc(OC)c(OC)cc4c2c1)C[C@H]1CCN(N(C)C)CN1C3 | – | – | – | – | – | – | –
2.38 µM | 4.15 µM | – | 6.01 µM | COc1ccc2c3c(c4cc(OC)c(OC)cc4c2c1)C[C@@H]1CN(N(C)C)CN1C3 | – | – | – | – | 11 µM | – | –
1.59 µM | 5.68 µM | 10.7 µM | 1.99 µM | COc1ccc2c3c(c4cc(OC)c(OC)cc4c2c1)C[C@H]1CCN(CCO)CN1C3 | – | – | – | – | – | – | –
6.64 µM | 3.94 µM | 2.71 µM | 7.38 µM | CCCN1C[C@@H]2Cc3c(c4ccc(OC)cc4c4cc(OC)c(OC)cc34)CN2C1 | – | – | – | – | – | – | –
1.1 µM | 1.37 µM | 1.26 µM | 1.29 µM | COc1ccc2c3c(c4cc(OC)c(OC)cc4c2c1)C[C@@H]1CCOCN1C3 | – | – | – | – | – | – | –
0.79 µM | 0.66 µM | 0.66 µM | 1 µM | COc1ccc2c3c(c4cc(OC)c(OC)cc4c2c1)C[C@@H]1CN(C)CN1C3 | – | – | – | – | – | – | –
15.5 µM | 11.7 µM | 13.8 µM | 11.9 µM | COc1ccc2c3c(c4cc(OC)c(OC)cc4c2c1)C[C@H]1CN(C(C)=O)CCN1C3 | – | – | – | – | – | – | –
16.9 µM | > 20 µM | – | > 20 µM | COc1ccc2c3c(c4cc(OC)c(OC)cc4c2c1)C[C@H]1CN(Cc2ccccc2)CCN1C3 | – | – | – | – | 15.2 µM | – | –
7.83 µM | 4.41 µM | 10.8 µM | 6.36 µM | COc1ccc2c3c(c4cc(OC)c(OC)cc4c2c1)C[C@H]1CN(CCO)CN1C3 | – | – | – | – | – | – | –
12.1 µM | 16.4 µM | – | 11.9 µM | COc1ccc2c3c(c4cc(OC)c(OC)cc4c2c1)C[C@@H]1CN(C(=O)c2ccccc2)CCN1C3 | – | – | – | – | 7.64 µM | – | –
> 20 µM | > 20 µM | > 20 µM | > 20 µM | COc1ccc2c3c(c4cc(OC)c(OC)cc4c2c1)C[C@H]1CCN(Cc2ccccc2)CN1C3 | – | – | – | – | – | – | –
1.79 µM | 1.73 µM | 1.62 µM | 2.08 µM | COc1ccc2c3c(c4cc(OC)c(OC)cc4c2c1)C[C@H]1CNCCN1C3 | – | – | – | – | – | – | –
6.57 µM | 0.79 µM | 0.25 µM | 2.94 µM | COc1ccc2c3c(c4cc(OC)c(OC)cc4c2c1)C[C@H]1CN(CC2CC2)CCN1C3 | – | – | – | – | – | – | –

SMILES | GI50 [1] | GI50 [6] | GI50 [7] | GI50 [8] | Activity [2] | Activity [3] | Activity [4] | Activity [5] | GI50 [9] | Activity [10] | Activity [11]
COc1ccc2c3c(c4cc(OC)c(OC)cc4c2c1)C[C@H]1CCN(c2ccccc2)CN1C3 | > 20 µM | > 20 µM | > 20 µM | > 20 µM | – | – | – | – | – | – | –
COc1ccc2c3c(c4cc(OC)c(OC)cc4c2c1)C[C@H]1CCCCN1C3 [CRYPTOPLEURINE] | 0.00151 µM | 0.00138 µM | 0.00109 µM | 0.00159 µM | – | – | – | – | – | – | –
COc1ccc2c3c(c4cc(OC)c(OC)cc4c2c1)C[C@H]1CN(P(=O)(OC)OC)CCN1C3 | 8.09 µM | 12.2 µM | – | 14.7 µM | – | – | – | – | 10.4 µM | – | –
COc1ccc2c3c(c4cc(OC)c(OC)cc4c2c1)C[C@@H]1COCCN1C3 | 6.68 µM | 14 µM | 3.45 µM | 7.05 µM | – | – | – | – | – | – | –
